Legend:
P388/ADR [1] = assay: In vitro relative vinblastin uptake into P388/ADR (murine leukemia/multidrug resistant) cells following 10 uM treatment.; assay type: functional, Mus musculus
Summary of the method: (§1)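 10^6 P388/S or P388/ADR cells in 1 mL of 20 mM Hepes-buffered medium, pH 7.4. They are incubated with 4.6 kBq [3H]vinblastine with or without 10 μM compound (DMSO final 1%) at 37 °C for 30 min. Cells are then chilled, pelleted at 2 °C and washed twice in cold PBS. They are solubilized in NaOH and counted. The value is uptake relative to untreated cells.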

P388/S [2] = assay: In vitro relative vinblastin uptake into P388/s (murine leukemia) cells following 10 uM treatment.; assay type: functional, Mus musculus; summary of the method: as §1
P388/S [3] = assay: Evaluation of inhibitory activity and cisplatin against drug sensitive P388 cells (P388/S) cells; assay type: functional, cell-based, Mus musculus; details: Mus musculus, P388/S
Summary of the method: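 P388/S or P388/ADR cells at 10^5 cells/mL in RPMI-1640/10% FCS medium. They receive graded adriamycin, mitomycin C or cisplatin, alone or together with 2.5 μM modulator, for 48 h (DMSO final 0.25%). Growth is read by MTT and the antitumor-drug IC50 is reported.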

P388/ADR [4] = assay: Evaluation of inhibitory activity and adriamycin against multidrug resistant P388 cells (P388/ADR) cells; details: Mus musculus
P388/ADR [5] = assay: Evaluation of inhibitory activity against multidrug resistant P388 cells (P388/ADR) cells; assay type: functional, cell-based, Mus musculus; details: Mus musculus, P388/ADR
Summary of the method: (§2)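 P388/S and P388/ADR murine leukemia cells are maintained by weekly intraperitoneal passage in female CDF1 mice. For the assay they are seeded at 10^5 cells/mL in RPMI-1640 with 10% FCS, 20 μM β-mercaptoethanol and 100 μg/mL kanamycin. Vinblastine is given with or without modulator (0–5.0 μM; DMSO final 0.25%) for 48 h. Growth is read by MTT and vinblastine IC50 is reported.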

P388/S [6] = assay: Evaluation of inhibitory activity against drug sensitive P388 cells (P388/S) cells; assay type: functional, cell-based; details: Mus musculus; summary of the method: as §2

Row | SMILES | Relative uptake (P388/ADR [1]) | Relative uptake (P388/S [2]) | further results
1 | O=C1NC(=O)N(Cc2ccccc2)CCCN1Cc1ccccc1 | 1.78 | 0.93 | –
2 | CSC1=NC(=O)N(Cc2ccccc2)CCN1Cc1ccccc1 | 2.13 | 1.37 | –
3 | O=C1NC(=O)N(Cc2cccc(Cl)c2)CCN1Cc1cccc(Cl)c1 | 1.05 | 1.2 | –
4 | O=C1NC(=S)N(Cc2ccc(Cl)cc2)CCN1Cc1ccc(Cl)cc1 | 5.35 | 1.3 | –
5 | O=C1NC(=S)N(Cc2ccccc2)CCN1Cc1ccccc1 | 2.11 | 1.2 | –
6 | COc1ccc(CCN(C)CCCC(C#N)(c2ccc(OC)c(OC)c2)C(C)C)cc1OC (stereo not given) [VERAPAMIL] | 5.7 | 1.02 | –
7 | S=C1NC(=S)N(Cc2cccc(Cl)c2)CCN1Cc1cccc(Cl)c1 | 5.34 | 1.34 | –
8 | COc1cccc2c1C(=O)c1c(O)c3c(c(O)c1C2=O)C[C@@](O)(C(=O)CO)C[C@@H]3OC1C[C@H](N)[C@H](O)[C@H](C)O1.CSC1=NC(=O)N(Cc2ccc(Cl)cc2)CCN1Cc1ccc(Cl)cc1 (stereo not given in full) | – | – | IC50 (P388/S [3]): 13 nM; IC50 (P388/ADR [4]): 90 nM
9 | S=C1NC(=S)N(Cc2ccccc2)CCN1Cc1ccccc1 | 4.16 | 1.26 | –
10 | CSC1=NC(=S)N(Cc2ccccc2)CCN1Cc1ccccc1 | 3.44 | 1.19 | –
11 | COc1ccc(CN2CCN(Cc3ccc(OC)c(OC)c3)C(SC)=NC2=O)cc1OC | 1.14 | 1.04 | –
12 | COc1ccc(CN2CCN(Cc3ccc(OC)c(OC)c3)C(=O)NC2=O)cc1OC | 1.16 | 0.93 | –
13 | COc1cccc2c1C(=O)c1c(O)c3c(c(O)c1C2=O)C[C@@](O)(C(=O)CO)C[C@@H]3O[C@H]1C[C@H](N)[C@H](O)[C@H](C)O1 [DOXORUBICIN] | – | – | IC50 (P388/ADR [5]): 360 nM; IC50 (P388/S [6]): 19 nM
14 | CSC1=NC(=O)N(Cc2cccc(Cl)c2)CCN1Cc1cccc(Cl)c1 | 6.75 | 1.16 | –
15 | S=C1NC(=S)N(Cc2ccc(Cl)cc2)CCN1Cc1ccc(Cl)cc1 | 6 | 1.48 | –

Source: ChEMBL document CHEMBL1128222, “Novel inhibitors for multidrug resistance: 1,3,5-triazacycloheptanes” (J Med Chem, 1995)
